# Source: PubChem (several laboratories)
# TAG inh = inhibitors of triacylglycerol accumulation | H9c2 cells, Nile Red lipid (TAG) fluorescence; cells loaded with 200 µM oleic acid | inhibition, % at 12.5 µM | actives 0.66% (n = 230,000) | AID 651582;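 active = pattern-corrected inhibition of lipid staining of at least 50% with the nuclear-stain viability signal not falling by more than 50%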
# SR-BI DiI inh = blocks mouse SR-BI lipid uptake from DiI-HDL; Q61009; ldlA[mSR-BI] CHO cells, DiI-HDL uptake fluorescence, 3 h; inhibition, % at 12.5 µM; actives 0.96% (n = 320,000); AID 488896;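 active = mean replicate inhibition of at least 70% and a set share of replicates each scoring 70 or more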
# Target sequence (Q61009 whole entry, looked up): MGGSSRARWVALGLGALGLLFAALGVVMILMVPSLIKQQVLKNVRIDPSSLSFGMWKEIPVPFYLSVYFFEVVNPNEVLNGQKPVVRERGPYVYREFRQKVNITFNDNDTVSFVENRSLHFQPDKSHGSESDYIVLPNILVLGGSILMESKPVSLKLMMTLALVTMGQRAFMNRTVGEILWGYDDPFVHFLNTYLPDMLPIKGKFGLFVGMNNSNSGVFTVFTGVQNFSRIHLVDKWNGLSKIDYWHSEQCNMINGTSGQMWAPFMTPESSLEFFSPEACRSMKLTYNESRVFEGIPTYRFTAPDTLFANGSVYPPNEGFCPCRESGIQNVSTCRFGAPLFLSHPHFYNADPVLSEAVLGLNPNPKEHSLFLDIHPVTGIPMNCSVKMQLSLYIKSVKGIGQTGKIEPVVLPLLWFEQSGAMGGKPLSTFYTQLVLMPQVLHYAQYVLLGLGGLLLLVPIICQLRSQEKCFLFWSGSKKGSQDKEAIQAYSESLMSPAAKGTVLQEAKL
# SR-BI uptake up = enhances SR-BI lipid uptake from DiI-HDL; actives 0.096% (n = 320,000); activation, % at 12.5 µM; CHO ldlA[mSR-BI] cells, DiI-HDL uptake fluorescence, 3 h; 100 = double the neutral-control signal; AID 504775;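 active = mean replicate activation of at least 60% and every replicate at or above 60%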
#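 material = CHO ldlA[mSR-BI] cells | medium = Ham's F12 with 0.5% BSA, HEPES 25 mM, pH 7.4 | reagent = fluorescent DiI-HDL, 10 µg/mL final | compound dosing = single-point compound dose | incubation = 3 h, 37 °C | measured by = bottom-read fluorescence, 550/595 nm | measure = HDL uptake via cellular fluorescence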
# SMARCA2 act = increases SMARCA2 function in MMTV reporter cells | actives 1% (n = 370,000) | activation, % at 9.1 µM | MG213 cells, MMTV-luciferase reporter, dexamethasone, overnight; in the data active = activation above about 7.8%
# Vif imaging = blocks HIV Vif function; HEK293T cells, Vif self-association by quenched fluorescence, imaging, 24 h; inhibition, % at 7.49 µM; actives 0.35% (n = 340,000); AID 602346; in the data active = inhibition above about 50%, passing the limit was not always enough
# SMARCA2 act conf = SMARCA2 activation, confirmation screen; actives 30% (n = 3,500); activation, % at 9.1 µM; shares compounds with SMARCA2 act; MG213 cells, MMTV-luciferase with dexamethasone, luminescence, overnight; MG213 cells expressing E1A, Rb sequestered; DMSO wells 0%, reference activator 100%;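 active = activation above its plate's cutoff, the mean activation of tested wells plus 3 SD, cut at about 7.9% in these data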
# GAL4-VP16 Luc = GAL4-VP16 reporter activation counter-screen; shares compounds with SMARCA2 act; HEK293 GAL4-VP16 pG5luc reporter, luciferase luminescence; scaled: DMSO wells 0%, SAHA wells 100%; activation, % at 9.1 µM; actives 41% (n = 3,500);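 active = activation above the solvent-only control well mean plus 3 SD, averaged across control plates, cut at about 5.2% in these data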
# Hits are given with their value; 0 = inactive; - = no result shown. Hits are enriched below; roughly 2.5% of the tested compounds scored in any of these assays.
SMILES,TAG inh,SR-BI DiI inh,SR-BI uptake up,SMARCA2 act,Vif imaging,SMARCA2 act conf,GAL4-VP16 Luc
CC(C)CNS(=O)(=O)/C=C/c1ccccc1CCNC(=O)OC(C)(C)C,-,-,-,0,-,-,-
COc1ccc(-c2cn(-c3ccc(C)cc3)c(=O)n2CC(=O)Nc2ccc(OC)cc2OC)cc1,0,0,-,8.8,0,0,0
CCCCN(C(C)=O)c1c(CC)nc2ccc(C(=O)NCCc3ccccn3)cn12,0,-,-,0,0,-,-
CCCN(CCC)CCCNC(=S)Nc1ccc2nc(N3CCN(CC)CC3)cc(C)c2c1,0,-,-,9.4,0,0,0
Cc1sc2nc(CN3CCCCC3)nc(Nc3ccc4c(c3)OCCO4)c2c1C,0,0,0,9.2,0,11,0
CCCCNC(=O)C1(C)CCN1C(=O)c1cc2ccccc2s1 (stereo not given),0,-,-,0,0,-,-
Cc1ccc2c(c1)N(CC(=O)N1CCOCC1)C(=O)C(C)O2 (stereo not given),-,0,0,0,0,-,-
COc1ccc(/C=N/Nc2cc(C)nc3c(C)cccc23)cc1,-,0,0,9.1,0,31.7,0
COc1ccc(-c2csc(-c3cccs3)n2)c(OC)c1,0,0,0,11,0,12,8.4
CCOC(=O)c1nn(-c2ccc3ccccc3c2)cc1O,0,0,0,8.2,0,0,5.6
CCN1C(=O)N(C(C)=O)[C@@H]2C[C@H](C(=O)N3CCCC3)[C@H](C)[C@H](c3ccccc3)C[C@@H]21,-,-,-,0,-,-,-
O=C(CSc1nnc(-c2ccncc2)n1CC1CCCO1)Nc1cccc(O)c1 (stereo not given),-,0,0,8.3,0,0,0
COc1ccc(C2=NN(C(=O)CN3CCOCC3)C(c3nc4ccccc4[nH]3)C2)cc1 (stereo not given),0,0,0,11,0,0,7.6
CCCCN(C)CCN1C(=O)C2C(C(=O)Nc3ccc(C)cc3)C3C=CC2(O3)C1C(=O)NC1CCCCC1 (stereo not given),-,-,-,0,0,-,-
COC(=O)Nc1nnc(-c2ccc(OC)cc2)s1,0,0,0,8.1,0,0,5.2
O=C(O)CCCNS(=O)(=O)c1ccc(F)cc1,-,0,0,8.8,0,0,0
COCc1cc(N2CCNC[C@@H]2C)ccc1N1CCN(Cc2ccccc2)[C@@H](C)C1,-,-,-,0,-,-,-
C[C@H](CO)N1C[C@H](C)[C@@H](CN(C)C(=O)CCC(F)(F)F)OCc2cn(nn2)CCCC1=O,-,-,-,8.4,-,0,0
C=CCN1C(=O)C(=O)N(Cc2nc3ccccc3s2)C1=O,-,0,0,8.7,0,8.2,8.3
COc1ccc(NC(=O)OC[C@@H]2CSCCS(=O)(=O)N2)cc1,-,-,-,0,-,-,-
CCc1ccc(NC(=O)c2ccccc2Br)cc1,0,0,0,9.9,0,0,10.1
C=CCNc1cccc2c1S(=O)(=O)N[C@H](Cc1ccccc1)CO2,-,-,-,0,-,-,-
CCOC(=O)C[n+]1c(C)csc1C,-,0,0,8.6,0,0,0
O=C(NCCc1ccc(F)cc1)C1CCN(C(=O)Nc2ccccc2)CC1,0,0,0,8.0,0,0,0
O=C(COC(=O)/C=C/c1ccc2ccccc2n1)NNC(=O)c1ccc([N+](=O)[O-])cc1,0,0,0,0,0,-,-
SMILES,TAG inh,SR-BI DiI inh,SR-BI uptake up,SMARCA2 act,Vif imaging,SMARCA2 act conf,GAL4-VP16 Luc
O=C(CSc1nnc(Cc2ccccc2)o1)NCCc1ccccc1,-,0,0,8.2,0,0,0
CCOc1ccc(NCC(=O)c2ccc(C)cc2)cc1,0,0,0,0,-,-,-
CCOC(=O)c1cccc(-c2c(-c3ccccc3)ncc3cc(OC)c(OC)cc23)c1,0,0,0,12,0,11,5.8
O=C(N/N=C/c1cc2ccccc2[nH]1)c1ccccc1Cl,0,0,0,8.2,0,0,0
Cc1cccc(-c2nnc(-c3ccc4ccccc4c3)o2)c1,0,0,0,10.5,0,0,0
Nc1nc(Sc2ccc([N+](=O)[O-])c3nonc23)c2[nH]cnc2n1,0,0,0,26,0,0,0
Cc1cccc(NC(=O)C2CCCN2C(=O)OCc2ccccc2)c1 (stereo not given),-,0,0,0,0,-,-
